Data set [1] deals with U-87 MG. Nature of the data set: Induction of intracellular Ca2+ level in human U87MG cells at 1 to 100 uM by Fura-2 AM dye-based assay relative to trifluoperazine. The format is functional, U-87MG ATCC. A digest of the protocol:
(§1)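 U87MG cells or neural stem cells (NSCs) were loaded with 5 μM Fura-2 AM plus 1 μM pluronic acid for 40 min at room temperature. Recording was in HEPES-buffered saline at pH 7.3 with 2 mM CaCl₂. Compounds were applied by bath at 1, 3, 10, 30 or 100 μM. Emission at 510 nm was imaged under 340/380 nm excitation, and the ratio was calculated. Peak amplitude was taken relative to the 0–50 s baseline. Dose–response curves gave EC₅₀ and efficacy.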

Data set [2] deals with U-87 MG. Nature of the data set: Induction of intracellular Ca2+ level in human U87MG cells at 100 uM by Fura-2 AM dye-based assay relative to trifluoperazine. The class given is functional, cell-based. Conditions: U-87MG ATCC. A digest of the protocol:
as §1

Data set [3] has as its system U-87 MG. Nature of the data set: Induction of intracellular Ca2+ level in human U87MG cells by Fura-2 AM dye-based assay. The format is functional, cell-based, U-87MG ATCC. A digest of the protocol: as §1
The test system of data set [4] is NSC. Nature of the data set: Induction of intracellular Ca2+ level in human NSC cells at 100 uM by Fura-2 AM dye-based assay. The format is cell-based. A digest of the protocol: as §1
For data set [5], the system named is U-87 MG. Nature of the data set: Cytotoxicity against human U87MG cells assessed as reduction in cell viability after 24 hrs by MTT assay. The format is functional, cell-based, U-87MG ATCC. A digest of the protocol:
(§2)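 Cells were grown in DMEM with 10% FBS and penicillin/streptomycin at 37 °C and 5% CO₂, and used up to passage 20. They were seeded at 1.5 × 10³ cells/well, allowed to attach for 24 h, then treated with vehicle or compound diluted in complete medium for 24 h. MTT reagent was added for 2 h. Viability is expressed relative to cell numbers at initial time. n = 16; one-way ANOVA.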
On the technique in general: Formazan colour is commonly taken as a measure of viable cells.

Data set [6] can be described thus: Cytotoxicity against human GBL28 cells assessed as reduction in cell viability after 24 hrs by MTT assay. The format is functional, cell-based. A digest of the protocol: as §2
The test system of data set [7] is NSC. Nature of the data set: Cytotoxicity against human NSC cells assessed as reduction in cell viability after 24 hrs by MTT assay. The format is cell-based. A digest of the protocol: as §2
In data set [8] the test system is U-87 MG. Nature of the data set: Cytotoxicity against human U87MG cells assessed as reduction in cell viability at 1 to 20 uM after 24 hrs by MTT assay relative to control. The format is functional, U-87MG ATCC. A digest of the protocol: as §2
The nature of data set [9]: Cytotoxicity against human GBL28 cells assessed as reduction in cell viability at 1 to 20 uM after 24 hrs by MTT assay relative to control. The format is functional. A digest of the protocol:
as §2

Data set [10] deals with NSC. Nature of the data set: Cytotoxicity against human NSC cells assessed as reduction in cell viability at 1 to 20 uM after 24 hrs by MTT assay relative to control. The format is cell-based. A digest of the protocol: as §2
Data set [11] has as its system U-87 MG. Nature of the data set: Potency index, ratio of trifluoperazine IC50 to test compound IC50 for human U87MG cells. The format is functional, U-87MG ATCC.
The nature of data set [12]: Potency index, ratio of trifluoperazine IC50 to test compound IC50 for human GBL28 cells. The class given is functional.
Data set [13] concerns NSC. Nature of the data set: Induction of intracellular Ca2+ level in human NSC cells at 1 to 100 uM by Fura-2 AM dye-based assay relative to control. The class given is cell-based. Conditions: read-out: Efficacy. In short, it runs like this:
as §1

The nature of data set [14]: Selectivity ratio of efficacy for induction of intracellular Ca2+ level in human U87MG cells at 1 to 100 uM to efficacy for induction of intracellular Ca2+ level in human NSC cells at 1 to 100 uM. The format is functional.
Data set [15] deals with U-87 MG. Nature of the data set: Antitumor activity against human U87MG cells xenografted in BALB/c mouse assessed as reduction in tumor size at 5 mg/kg/day, ip administered for 21 days with 24 hrs resting period followed by treatment discontinuation till day 39 by hematoxylin and eosin staining based confocal microscopic analysis relative to control. The class given is functional, U-87MG ATCC. On the set-up: scale not given: the % may be the effect or the level left. In short, it runs like this: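 Athymic BALB/c nu/nu mice given intracranial U87MG cells (2.5 × 10⁵ cells in 5 μL) into the left frontal lobe (2 mm lateral from bregma, 0.5 mm anterior, 3.5 mm deep). Treatment began on day 3: 5 mg/kg/day i.p., or 0.9% saline for controls (n = 10 each). Dosing ran 21 days, then stopped until day 39. Brains were fixed in 4% PFA, paraffin-embedded, cut at 5 μm and H&E-stained. Tumor volume = [major axis × (minor axis)²]/2.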
For orientation: In xenograft studies the graft and the host belong to different species.

In data set [16] the test system is U-87 MG. Nature of the data set: Antitumor activity against human U87MG cells xenografted in BALB/c mouse assessed as increase in mouse survival at 5 mg/kg, ip administered for 21 days with 24 hrs resting period followed by treatment discontinuation and measured on day 39. The class given is functional, U-87MG ATCC. In short, it runs like this:
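Orthotopic model in athymic BALB/c nu/nu mice: U87MG cells (2.5 × 10⁵ in 5 μL) injected into the left frontal lobe (2 mm lateral to bregma, 0.5 mm anterior, 3.5 mm deep). From day 3, drug was given i.p. at 5 mg/kg/day or 0.9% saline to controls (n = 10 each) for 21 days. Mice were monitored daily and sacrificed when moribund; survival curves were compared by log-rank test.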

In data set [17] the test system is Mus musculus. Nature of the data set: Toxicity in BALB/c mouse xenografted with human U87MG cells assessed as effect on behavioral changes at 5 mg/kg/day, ip administered for 21 days with 24 hrs resting period followed by treatment discontinuation till day 39. To be noted: in vivo. The class given is organism-based. A digest of the protocol: (§3)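 Same U87MG orthotopic xenograft mice: 5 mg/kg/day i.p. from day 3 for 21 days, or saline (n = 10 each), with dosing stopped until day 39. Mice were checked daily for general appearance, behavioral changes and neurologic deficits, including parkinsonism and extrapyramidal signs.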

Data set [18] deals with Mus musculus. Nature of the data set: Toxicity in BALB/c mouse xenografted with human U87MG cells assessed as induction of neurologic deficits at 5 mg/kg/day, ip administered for 21 days with 24 hrs resting period followed by treatment discontinuation till day 39. The class given is organism-based. To be noted: in vivo. A digest of the protocol: as §3
In data set [19] the test system is U-87 MG. Nature of the data set: Induction of intracellular Ca2+ level in human U87MG cells at 1 to 100 uM by Fura-2 AM dye-based assay relative to control. The class given is functional, U-87MG ATCC. In short, it runs like this: as §1
The subject of data set [20] is Mus musculus. Nature of the data set: Toxicity in BALB/c mouse xenografted with human U87MG cells assessed as effect on general appearance at 5 mg/kg/day, ip administered for 21 days with 24 hrs resting period followed by treatment discontinuation till day 39. The class given is organism-based. To be noted: in vivo. In short, it runs like this:
as §3

Activity calls are given as the source filed them. The rule behind the calls is not given here.

`FC(F)(F)c1ccc2c(c1)N(CCCCN1CCN(c3ccccc3)CC1)c1ccccc1S2` came in with an Activity in the data set with U-87 MG [1] of 94%.
Take `FC(F)(F)c1ccc2c(c1)N(CCCN1CCC(N3CCCC3)CC1)c1ccccc1S2`: in the data set with U-87 MG [1], the Activity is reported as 72%.
For `FC(F)(F)c1ccc2c(c1)N(CCCCN1CCC(N3CCCCC3)CC1)c1ccccc1S2`, the Activity in the data set on U-87 MG [1] is on record as 123%; with NSC [4], “Non-Toxic”. Also, the outcome with U-87 MG [2] was Active. Further, the EC50 with U-87 MG [3] amounted to 6.7 µM. In addition, the IC50 in the data set on U-87 MG [5] was 2.2 µM; in [6] it was 2.1 µM; with NSC [7], 3.1 µM. The Efficacy with U-87 MG [8] was determined as 82%; in [9] it was 85%; in the data set on NSC [10], 43%. The “Ratio IC50” value (in the data set on U-87 MG [11]; in data set [12]) was 4 - 5 each time.
`CC1CCN(CCCN2c3ccccc3Sc3ccc(C(F)(F)F)cc32)CC1` came in with an Activity in the data set with U-87 MG [1] of 83%.
`Clc1ccc2c(c1)N(CCCCN1CCC(N3CCCC3)CC1)c1ccccc1S2`: the Activity in the data set on U-87 MG [1] is 101%.
The same measure, in the same setting: next, `FC(F)(F)c1ccc2c(c1)N(CCCN1CCNCC1)c1ccccc1S2`: 108%; `CSc1ccc2c(c1)N(CCCCN1CCC(C)CC1)c1ccccc1S2`: 72%.
Take `FC(F)(F)c1ccc2c(c1)N(CCCCN1CCC(N3CCOCC3)CC1)c1ccccc1S2`: the Activity in the data set with U-87 MG [1] was 120%; in the data set on NSC [4], “Non-Toxic”. The result in the data set on U-87 MG [2] was Active. In the data set with U-87 MG [3], this compound returned an EC50 of 19.9 µM. Moreover, the values for the IC50 (in the data set with U-87 MG [5]; in [6]; with NSC [7]) were 7.1 µM, 6.5 µM and 5.6 µM, respectively. Also, the Efficacy in the data set on U-87 MG [8] is 82%; in data set [9], 85%; in the data set with NSC [10], 21%.
Regarding `FC(F)(F)c1ccc2c(c1)N(CCCCN1CCC(N3CCCC3)CC1)c1ccccc1S2`, the Activity is 134% in the data set with U-87 MG [1]; “Non-Toxic” in the data set on NSC [4]; 88% with U-87 MG [15]; “Non-Toxic” with Mus musculus [17]; “Non-Toxic” with Mus musculus [18]; “Non-Toxic” in the data set on Mus musculus [20]. Also, the result with U-87 MG [2] was Active. The same compound showed an EC50 with U-87 MG [3] of 6.2 µM. The Emax with NSC [13] was determined as 50%. For the same compound, the Ratio in data set [14] stood at 2. Further, the IC50 came out at 2.3 µM with U-87 MG [5], 2.2 µM in data set [6] and 3.2 µM with NSC [7]. Moreover, the Efficacy with U-87 MG [8] is on record as 82%; in data set [9] it was 85%; in the data set with NSC [10] it was 45%; with U-87 MG [19], 100%. In addition, the “Ratio IC50” value (in the data set with U-87 MG [11]; in [12]) was 4 - 5 throughout. Besides, the Survival in the data set with U-87 MG [16] stood at 6 days.
As to `CC1CCN(CCCN2c3ccccc3Sc3ccc(Cl)cc32)CC1`, the Activity with U-87 MG [1] was 88%.
Consider `CC1CCN(CCCCN2c3ccccc3Sc3ccc(F)cc32)CC1`, for which the Activity in the data set on U-87 MG [1] came out at 110%.
For the compound `CN1CCN(CCCN2c3ccccc3Sc3ccc(C(F)(F)F)cc32)CC1` [TRIFLUOPERAZINE], the EC50 with U-87 MG [3] was found to be 13.5 µM. Further, in the data set with NSC [4], the Activity entry was “Non-Toxic”. The IC50 is 9.9 µM in the data set with U-87 MG [5], 10.2 µM in data set [6] and 10.1 µM in the data set on NSC [7]. Besides, the Efficacy with U-87 MG [8] was found to be 82%; in data set [9], 85%; in the data set on NSC [10], 21%; in the data set on U-87 MG [19], 79%.
In the data set with U-87 MG [1], `CN1CCCN(CCCCN2c3ccccc3Sc3ccc(C(F)(F)F)cc32)CC1` showed an Activity of 107%.
The same measure, in the same setting: in the case of `CC1CCN(CCCCN2c3ccccc3Sc3ccc(C(F)(F)F)cc32)CC1` it was 93%; in that of `CSc1ccc2c(c1)N(CCCN1CCC(C)CC1)c1ccccc1S2`, 76%.

As a reminder, the EC50 is the concentration at which the effect is half-maximal. By IC50 is commonly meant the concentration at which inhibition is half-maximal.
